Results on 9 compounds are retold here after ChEMBL document CHEMBL1151709, “Antileishmanial constituents of the Panamanian endophytic fungus Edenia sp” (J Nat Prod, 2008).

The subject of one data set is Trypanosoma cruzi. The data set can be described thus: Antitrypanosomal activity against Trypanosoma cruzi. The class given is functional, organism-based. In outline:
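Buckner et al. protocol with nifurtimox as positive control; tested in duplicate at 10, 2, 0.4, 0.08 and 0.016 μg/mL.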

For a further data set, the system named is Plasmodium falciparum. The data set can be described thus: Antimalarial activity against Plasmodium falciparum. The class given is functional, organism-based. In outline: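 Run per the authors' earlier protocol with chloroquine as positive control; duplicate wells at 10, 2, 0.4, 0.08 and 0.016 μg/mL.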
The subject of the next data set is Leishmania donovani. The data set can be described thus: Antileishmanial activity against Leishmania donovani LD-1S/MHOM/SD/00-strain 1S amastigotes. The format is functional, organism-based. In outline: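 Axenic (cell-free) L. donovani amastigotes; parasite growth and survival read with PicoGreen. Single-concentration screen at 10 μg/mL in duplicate, expressed as % growth versus control; samples at ≤50% growth then tested at […], 0.08, 0.4, 2 and 10 μg/mL to derive IC50. Amphotericin B positive control.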

Data set [1] is described as follows: Therapeutic index, ratio of IC50 for african green monkey Vero cells to IC50 for Leishmania donovani LD-1S/MHOM/SD/00-strain 1S amastigotes. The class given is cell-based. Conditions: read-out: Ratio IC50. In outline: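 Therapeutic window calculated as Vero-cell IC50 (MTT cytotoxicity) divided by IC50 against axenic L. donovani amastigotes (PicoGreen growth/survival assay).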

A further data set concerns Vero. As to the kind of experiment: Cytotoxicity against african green monkey Vero cells by MTT assay. The class given is cell-based. Conditions: Chlorocebus sabaeus. (Tetrazolium assays rely on reduction of a dye to a coloured formazan, in cell work by metabolically active cells.)
[2] abbreviates: Leishmania donovani, 1S, read-out: IC50.

One may read the IC50 as the point on the concentration scale where inhibition reaches its midpoint. As for `Oc1cccc2c1[C@@H](O)CCC21Oc2cccc3cccc(c23)O1`, the 50% inhibitory concentration (IC50) with Trypanosoma cruzi was 26.5 µM; in the data set on Plasmodium falciparum, above 10 µM; in the data set on Leishmania donovani (setting [2]), 8.4 µM; in the data set on Vero it was 150 µM. The selectivity ratio in data set [1] is 18.
On the same counts, the results for `O=C1C=CC(=O)C2=C1[C@@H](O)CCC21Oc2cccc3cccc(c23)O1` are above 10 µM, above 10 µM, 0.62 µM, 152 µM and 245.
`C[C@@H]1[C@H](O)[C@@H](C)/C=C/C=C/C=C/C=C/C=C/C=C/C=C/[C@H](O[C@@H]2O[C@H](C)[C@@H](O)[C@H](N)[C@@H]2O)C[C@@H]2O[C@](O)(C[C@@H](O)C[C@@H](O)[C@H](O)CC[C@@H](O)C[C@@H](O)CC(=O)O[C@H]1C)C[C@H](O)[C@H]2C(=O)O` [AMPHOTERICIN B] registered an IC50 in the data set on Leishmania donovani of 0.07 µg/mL.
Turning to `COc1cc2c(c(OC)c1)C(C)=[N+](c1ccc(OC)c3c(OC)cc(C)cc13)[C@@H](C)C2.O=C([O-])C(F)(F)F` [ANCISANCISTROCLADINIUM A], in the data set on Leishmania donovani (setting [2]), the IC50 stood at 0.722 µg/mL.
`COc1cc2c(c(OC)c1)C(C)=[N+](c1ccc3cc(C)cc(OC)c3c1O)[C@@H](C)C2.O=C([O-])C(F)(F)F` [ANCISTROCLADINIUM B]: in the data set with Leishmania donovani (setting [2]), the 50% inhibitory concentration (IC50) was determined as 1.1 µg/mL.
As to `CC1CS(=O)(=O)CCN1/N=C/c1ccc([N+](=O)[O-])o1` (centres undefined) [NIFURTIMOX], 3 µg/mL corresponded to half-maximal inhibition in the data set on Trypanosoma cruzi (IC50).
Consider `O=C1CCC2(Oc3cccc4cccc(c34)O2)c2cccc(O)c21` [PALMARUMYCIN CP2], for which the half-maximal inhibitory concentration (IC50) with Trypanosoma cruzi was 18.5 µM; in the data set on Plasmodium falciparum it was above 10 µM; with Leishmania donovani (setting [2]), 3.93 µM; in the data set on Vero it was 162 µM. In data set [1], the selectivity ratio stood at 41.
Turning to `O=C1CCC2(Oc3cccc4cccc(c34)O2)c2c(O)ccc(O)c21` [PALMARUMYCIN CP17], the half-maximal inhibitory concentration (IC50) was above 10 µM in the data set with Trypanosoma cruzi, above 10 µM in the data set with Plasmodium falciparum, 1.34 µM with Leishmania donovani (setting [2]) and 174 µM with Vero. Also, in data set [1], the selectivity ratio amounted to 130.
Take `O=C1C=C[C@]23Oc4ccc(O)c5c4[C@](CCC5=O)(Oc4cccc1c42)O3` [PREUSSOMERIN EG1]: the half-inhibitory concentration (IC50) was above 10 µM in the data set on Trypanosoma cruzi, 16.5 µM in the data set with Plasmodium falciparum, 0.12 µM with Leishmania donovani (setting [2]) and 9 µM in the data set on Vero. Besides, in data set [1], the selectivity ratio was determined as 75.
